Columns and labels:
[1] = biological target: T1, Alpha-1B adrenergic receptor (Homo sapiens, UniProt P35368); assay: Displacement of [3H]prazosin from human alpha1B adrenergic receptor expressed in CHO cell membranes after 30 mins by rapid filtration method
T1 sequence (P35368 whole entry): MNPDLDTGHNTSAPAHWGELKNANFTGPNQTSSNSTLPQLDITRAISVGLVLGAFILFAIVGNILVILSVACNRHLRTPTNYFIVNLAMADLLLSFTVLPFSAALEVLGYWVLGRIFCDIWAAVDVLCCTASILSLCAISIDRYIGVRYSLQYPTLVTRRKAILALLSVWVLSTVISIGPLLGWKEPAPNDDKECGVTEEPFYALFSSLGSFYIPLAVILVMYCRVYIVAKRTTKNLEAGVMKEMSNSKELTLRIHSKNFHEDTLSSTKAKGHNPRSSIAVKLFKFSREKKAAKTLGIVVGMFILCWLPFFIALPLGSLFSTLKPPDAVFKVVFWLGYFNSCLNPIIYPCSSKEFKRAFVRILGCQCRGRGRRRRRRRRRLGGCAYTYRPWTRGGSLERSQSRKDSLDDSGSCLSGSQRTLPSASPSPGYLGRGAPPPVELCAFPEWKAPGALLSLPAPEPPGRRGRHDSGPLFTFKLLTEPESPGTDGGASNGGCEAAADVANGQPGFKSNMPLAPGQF
Outline: (§1)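 Membranes (30 μg protein) from CHO cells stably transfected with the human α1a, α1b or α1d receptor. Incubated 30 min at 25 °C in 50 mM Tris-HCl pH 7.4 with 0.1–0.4 nM [3H]prazosin and competitor 1 pM–10 μM. Nonspecific binding defined by 10 μM phentolamine. Stopped by rapid filtration through PEI-treated filters. IC50 converted to Ki by Cheng-Prusoff; pKi from 2–3 experiments in triplicate.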

[2] = biological target: T2, Alpha-1D adrenergic receptor (Homo sapiens, UniProt P25100); assay: Displacement of [3H]prazosin from human alpha1D adrenergic receptor expressed in CHO cell membranes after 30 mins by rapid filtration method; outline: as §1
T2 sequence (P25100 whole entry): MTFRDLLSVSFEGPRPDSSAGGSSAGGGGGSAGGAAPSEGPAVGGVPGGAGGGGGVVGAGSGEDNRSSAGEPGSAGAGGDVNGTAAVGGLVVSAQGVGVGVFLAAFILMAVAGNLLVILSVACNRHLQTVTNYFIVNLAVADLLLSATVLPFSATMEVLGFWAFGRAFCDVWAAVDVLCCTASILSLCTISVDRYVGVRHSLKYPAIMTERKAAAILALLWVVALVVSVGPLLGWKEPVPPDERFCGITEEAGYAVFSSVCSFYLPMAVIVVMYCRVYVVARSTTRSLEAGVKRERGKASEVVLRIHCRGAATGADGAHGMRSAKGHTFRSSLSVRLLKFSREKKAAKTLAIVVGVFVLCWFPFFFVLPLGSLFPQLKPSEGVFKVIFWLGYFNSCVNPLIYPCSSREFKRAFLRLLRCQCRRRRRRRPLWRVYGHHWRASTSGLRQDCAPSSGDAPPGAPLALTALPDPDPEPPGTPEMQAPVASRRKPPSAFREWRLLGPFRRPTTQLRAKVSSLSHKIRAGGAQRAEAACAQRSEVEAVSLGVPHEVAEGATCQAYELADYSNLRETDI

[3] = biological target: T3, Alpha-1A adrenergic receptor (Homo sapiens, UniProt P35348); assay: Displacement of [3H]prazosin from human alpha1A adrenergic receptor expressed in CHO cell membranes after 30 mins by rapid filtration method; outline: as §1
T3 sequence (P35348 whole entry): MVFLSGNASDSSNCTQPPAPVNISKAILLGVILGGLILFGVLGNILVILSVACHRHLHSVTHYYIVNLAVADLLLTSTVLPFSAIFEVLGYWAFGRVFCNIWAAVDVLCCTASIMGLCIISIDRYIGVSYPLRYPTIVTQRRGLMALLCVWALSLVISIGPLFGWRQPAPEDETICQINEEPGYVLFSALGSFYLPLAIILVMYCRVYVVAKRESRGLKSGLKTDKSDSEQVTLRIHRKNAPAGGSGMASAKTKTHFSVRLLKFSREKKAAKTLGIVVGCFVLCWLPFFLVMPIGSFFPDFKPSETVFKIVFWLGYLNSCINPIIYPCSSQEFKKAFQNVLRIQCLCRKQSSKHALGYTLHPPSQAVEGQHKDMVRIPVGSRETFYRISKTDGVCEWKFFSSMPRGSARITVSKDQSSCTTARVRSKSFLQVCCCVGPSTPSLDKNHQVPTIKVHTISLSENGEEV

[4] = biological target: T4, Alpha-1B adrenergic receptor (Rattus norvegicus) (UniProt P15823); assay: Antagonist activity at alpha1B adrenergic receptor in Wistar rat spleen assessed as inhibition of phenylephrine-induced contraction incubated for 30 mins in presence of beta-adrenoceptor blocker propranolol hydrochloride; format: functional
T4 sequence (whole entry): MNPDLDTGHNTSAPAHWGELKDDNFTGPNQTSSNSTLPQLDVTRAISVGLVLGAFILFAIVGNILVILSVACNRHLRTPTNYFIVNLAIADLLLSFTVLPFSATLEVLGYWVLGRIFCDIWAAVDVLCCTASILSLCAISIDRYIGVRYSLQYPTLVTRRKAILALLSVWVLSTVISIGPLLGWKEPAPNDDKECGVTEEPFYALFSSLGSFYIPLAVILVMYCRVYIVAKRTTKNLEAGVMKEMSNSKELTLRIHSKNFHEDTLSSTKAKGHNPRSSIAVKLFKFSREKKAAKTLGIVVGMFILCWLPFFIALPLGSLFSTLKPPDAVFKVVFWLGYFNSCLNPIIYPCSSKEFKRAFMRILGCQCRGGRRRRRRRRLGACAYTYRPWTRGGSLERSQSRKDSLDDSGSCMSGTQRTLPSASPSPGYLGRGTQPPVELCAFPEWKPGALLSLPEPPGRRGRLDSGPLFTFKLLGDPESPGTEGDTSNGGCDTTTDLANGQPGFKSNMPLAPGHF
Outline: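 Spleen bisected longitudinally into strips in Krebs with propranolol 4 μM, held at 1 g and equilibrated 2 h. Two isometric cumulative phenylephrine curves, each followed by 30 min washing. Third curve after 30 min vehicle or antagonist. Potency as pA2 (Schild) or pKB at one concentration (van Rossum). Responses as % of control maximum; n ≥ 4.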

[5] = biological target: T5, Alpha-1A adrenergic receptor (Rattus norvegicus, UniProt P43140); assay: Antagonist activity at alpha1A adrenergic receptor in Wistar rat prostatic rat vas deferens assessed as inhibition of noradrenaline-induced contraction preincubated for 30 mins followed by noradrenaline addition measured after 45 mins in presence of cocaine hydrochloride; format: functional; conditions: read-out: pA2 (converted)
T5 sequence (P43140 whole entry): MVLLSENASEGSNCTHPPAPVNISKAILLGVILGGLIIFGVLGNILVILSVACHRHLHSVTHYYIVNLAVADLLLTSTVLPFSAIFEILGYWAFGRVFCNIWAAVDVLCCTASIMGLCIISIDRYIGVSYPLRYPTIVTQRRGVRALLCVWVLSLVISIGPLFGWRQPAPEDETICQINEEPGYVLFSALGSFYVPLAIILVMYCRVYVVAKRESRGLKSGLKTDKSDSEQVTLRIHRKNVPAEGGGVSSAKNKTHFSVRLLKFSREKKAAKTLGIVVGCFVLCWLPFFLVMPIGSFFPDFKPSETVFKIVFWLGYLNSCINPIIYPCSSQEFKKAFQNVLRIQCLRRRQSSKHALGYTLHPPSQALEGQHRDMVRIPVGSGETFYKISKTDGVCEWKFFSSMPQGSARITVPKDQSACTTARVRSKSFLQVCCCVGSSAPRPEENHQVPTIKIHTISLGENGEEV
Outline: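 Prostatic rat vas deferens, 2 cm portions, held at 0.35 g in Tyrode (pH 7.4, 37 °C, 95% O2/5% CO2). Cocaine 10 μM added 20 min before the agonist. Tissue equilibrated 45 min and primed twice with 10 μM noradrenaline. Isotonic cumulative noradrenaline curves were run before and after 30 min antagonist. pA2 came from Schild plots (≥3 concentrations); otherwise pKB (van Rossum). n ≥ 4.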

[6] = biological target: T1, Alpha-1B adrenergic receptor; assay: Binding affinity to human alpha1B adrenergic receptor

Row | SMILES | Ki [1] | Ki [2] | Ki [3] | pKb [4] | Kb [5] | Ki [6]
1 | COc1cc2nc(N3CCN(C(=O)c4ccco4)[C@@H]4CCCC[C@@H]43)nc(N)c2cc1OC | 0.0708 nM | 0.0603 nM | 0.589 nM | 9.67 | 0.589 nM | 
2 | COc1cc2nc(N3CCN(C(=O)c4ccco4)[C@H]4CCCC[C@H]43)nc(N)c2cc1OC [CYCLAZOSIN] |  |  |  | 8.86 |  | 0.135 to 0.692 nM

Reference: ChEMBL document CHEMBL4118202, “Chiral analogues of (+)-cyclazosin as potent α1B-adrenoceptor selective antagonist” (Bioorg Med Chem, 2018)
